According to ChEMBL document CHEMBL1121793, “Biological effects of modified colchicines. Improved preparation of 2-demethylcolchicine, 3-demethylcolchicine, and (+)-colchicine and reassignment of the position of the double bond in dehydro-7-deacetamidocolchicines” (J Med Chem, 1981):
Active and inactive are the calls of the source. No cut-off for these calls is given here.

Tests used:
[1] = species: Mus musculus; assay: Dose of compound which caused an average weight loss >3g in a set of mice or the death of one or more of the mice in the set in the P388 NCI screen.; assay type: functional
Procedure, shortened: (§1)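 P388 leukemia-bearing mice, 20–22 g; one im injection daily for 9 days, compound in hydroxypropylcellulose suspension or aqueous solution. Toxic dose = lowest dose level at which ≥1 mouse died on or by day 5, or group mean weight loss >3 g; converted to μmol/kg.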

[2] = tested on: Mus musculus; assay: Toxicity found after a single im injection. The total number of deaths were counted after 7 days and LD50 was determined by probit analysis; 2.5-4.0; assay type: functional
Procedure, shortened: (§2)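 NIH general purpose mice (ca. 20 g), ten per dose level, usually ≥5 dose levels; single im injection in Emulphor EL-620 mixture, vehicle-only group of ten as control. Survivors counted at day 7; LD50 with 95% confidence interval by probit analysis, converted to μmol/kg.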

[3] = tested on: P388; assay: The compound was tested for its potency against lymphocytic leukemia P388 screen in mice.; assay type: functional, Mus musculus
[4] = tested on: P388; conditions: Mus musculus
[5] = tested on: P388; assay: The compound was tested for its potency against lymphocytic leukemia P388 screen in mice; Inactive.; assay type: functional, cell-based; conditions: Mus musculus
[6] = tested on: Mus musculus; assay: (§3) Toxicity found after a single im injection. The total number of deaths were counted after 7 days and LD50 was determined by probit analysis.; assay type: functional; procedure, shortened: as §2
[7] = tested on: Mus musculus; assay: Toxicity found after a single im injection. The total number of deaths were counted after 7 days and LD50 was determined by probit analysis; 6.4-11.8; assay type: functional; procedure, shortened: as §2
[8] = as §3; assay type: organism-based; conditions: mouse, in vivo, read-out: Toxicity; procedure, shortened: as §2
[9] = species: Mus musculus; assay: Dose of compound which caused an average weight loss >3g in a set of mice or the death of one or more of the mice in the set in the P388 NCI screen; assay type: functional; procedure, shortened: as §1
[10] = tested on: Mus musculus; assay: Toxicity found after a single im injection. The total number of deaths were counted after 7 days and LD50 was determined by probit analysis; 101.5-317.8; assay type: functional; procedure, shortened: as §2
[11] = tested on: Mus musculus; assay: Toxicity found after a single im injection. The total number of deaths were counted after 7 days and LD50 was determined by probit analysis; 0.9-1.3; assay type: functional; procedure, shortened: as §2
[12] = tested on: Mus musculus; assay: Toxicity found after a single im injection. The total number of deaths were counted after 7 days and LD50 was determined by probit analysis; 28.6-63.9; assay type: functional; procedure, shortened: as §2
[13] = tested on: Mus musculus; assay: Toxicity found after a single im injection. The total number of deaths were counted after 7 days and LD50 was determined by probit analysis; 82.9-163.4; assay type: functional; procedure, shortened: as §2
[14] = tested on: Mus musculus; assay: Toxicity found after a single im injection. The total number of deaths were counted after 7 days and LD50 was determined by probit analysis; 2.4-5.1; assay type: functional; procedure, shortened: as §2

Which results are given for `COc1cc2c(c(OC)c1OC)-c1ccc(OC)c(=O)cc1[C@@H](NC(C)=O)CC2` [COLCHICINE]?
Toxicity [1]: 2.5 µM/kg; Toxicity [2]: 3 µM/kg; Potency [3]: 0.4 µM/kg

Which Potency [4] does the source give for `COc1cc2c(c(OC)c1OC)-c1ccc(=O)c(OC)cc1[C@@H](NC(=O)C(F)(F)F)CC2` here?
The Potency was “inactive”.

With `COc1cc2c(c(OC)c1OC)-c1ccc(=O)c(OC)cc1[C@@H](N(C)C)CC2` as the compound, how does the Potency [5] read?
The Potency was “inactive”.

With `COc1cc2c(c(OC(C)=O)c1OC)-c1ccc(OC)c(=O)cc1[C@@H](NC(C)=O)CC2` as the compound, how does the Potency [4] read?
The Potency was “inactive”.

And the Toxicity [1]?
The Toxicity was 46.8 µM/kg.

What about the Toxicity [6] of the same compound?
Its Toxicity is 205.9 µM/kg.

For `COc1cc2c(c(OC)c1OC)-c1ccc(OC)c(=O)cc1[C@@H](N(C)C(=O)C(F)(F)F)CC2`, which Toxicity [7] is on record?
The Toxicity was 8.8 µM/kg.

What about the Toxicity [1] of the same compound?
The Toxicity was 5.4 µM/kg.

And the Potency [3]?
The Potency was 1.5 µM/kg.

For `COc1cc2c(c(OC)c1OC)-c1ccc(OC)c(=O)cc1CC=C2`, which LD50 at 168 h [8] is on record?
Its LD50 at 168 h is ~300 µmol/kg.

And the Toxicity [9]?
The Toxicity was 29.4 µM/kg.

And the Potency [3]?
Its Potency is 15.9 µM/kg.

For `COc1cc2c(c(OC)c1OC)-c1ccc(OC)c(=O)cc1[C@@H](N(C)C=O)CC2`, which Toxicity [1] is on record?
The Toxicity was 6.3 µM/kg.

What about the Toxicity [10] of the same compound?
Its Toxicity is 179.7 µM/kg.

What about the Potency [3] of the same compound?
Its Potency is 1.7 µM/kg.

For `COc1cc2c(c(OC)c1OC)-c1ccc(OC)c(=O)cc1[C@@H](NC(=O)C(F)(F)F)CC2`, which Toxicity [11] is on record?
Its Toxicity is 1.1 µM/kg.

What about the Toxicity [1] of the same compound?
Its Toxicity is 0.9 µM/kg.

And the Potency [3]?
Its Potency is 0.4 µM/kg.

With `COc1cc2c(c(OC)c1OC)-c1ccc(OC)c(=O)cc1[C@@H](N(C)Cc1ccccc1O)CC2` [SPECIOSINE] as the compound, how does the LD50 at 168 h [8] read?
Its LD50 at 168 h is 296 µmol/kg.

What about the Toxicity [9] of the same compound?
Its Toxicity is 83.9 µM/kg.

And the Potency [3]?
The Potency was 22 µM/kg.

With `COc1cc2c(c(OC)c1OC)-c1ccc(OC)c(=O)cc1C(=O)CC2` as the compound, how does the Toxicity [1] read?
The Toxicity was 28.1 µM/kg.

And the Potency [3]?
The Potency was 9.6 µM/kg.

For `COc1c(O[C@H]2O[C@H](CO)[C@@H](O)[C@H](O)[C@H]2O)cc2c(c1OC)-c1ccc(OC)c(=O)cc1C(NC(C)=O)CC2` (some centres not stated), which Potency [4] is on record?
The Potency was “inactive”.

With `CN[C@H]1CCc2cc(OC)c(OC)c(OC)c2-c2ccc(OC)c(=O)cc21` [DEMECOLCINE] as the compound, how does the Toxicity [1] read?
The Toxicity was 21.6 µM/kg.

What about the Potency [3] of the same compound?
Its Potency is 10.8 µM/kg.

With `COc1cc2c(c(OC)c1O)-c1ccc(OC)c(=O)cc1[C@@H](NC(C)=O)CC2` [2-DESMETHYLCOLCHICIN] as the compound, how does the Toxicity [1] read?
The Toxicity was 51.9 µM/kg.

What about the Toxicity [12] of the same compound?
Its Toxicity is 42.9 µM/kg.

What about the Potency [3] of the same compound?
The Potency was 13.8 µM/kg.

For `COc1cc2c(c(OC)c1OC)-c1ccc(OC)c(=O)cc1[C@@H](N(C)C)CC2`, which LD50 at 168 h [8] is on record?
Its LD50 at 168 h is 520 µmol/kg.

And the Toxicity [9]?
The Toxicity was 51.9 µM/kg.

What about the Potency [3] of the same compound?
Its Potency is 68 µM/kg.

For `COc1cc2c(c(OC)c1OC)-c1ccc(=O)c(OC)cc1CC=C2`, which Potency [5] is on record?
The Potency was “inactive”.

With `CN[C@H]1CCc2cc(OC)c(OC)c(OC)c2-c2ccc(=O)c(O)cc21` as the compound, how does the Potency [4] read?
The Potency was “inactive”.

With `COc1cc2c(c(OC)c1OC)-c1ccc(OC)c(=O)cc1[C@H](NC(C)=O)CC2` as the compound, how does the Toxicity [13] read?
The Toxicity was 122.6 µM/kg.

Which Potency [4] does the source give for `COC1=CC=C2C(=C(NC(C)=O)CCc3cc(OC)c(OC)c(OC)c32)CC1=O` here?
Its Potency is “inactive”.

For `COc1cc2c(c(OC)c1OC)-c1ccc(=O)c(OC)cc1[C@@H](N(C)C=O)CC2`, which Potency [4] is on record?
The Potency was “inactive”.

Which Toxicity [1] does the source give for `COc1cc2c(c(OC)c1OC)-c1ccc(OC)c(=O)cc1[C@@H](N(C)C(C)=O)CC2` here?
The Toxicity was 3 µM/kg.

What about the Toxicity [14] of the same compound?
Its Toxicity is 3.6 µM/kg.

What about the Potency [3] of the same compound?
The Potency was 0.4 µM/kg.

Which Potency [4] does the source give for `COc1cc2c(c(OC)c1OC)-c1ccc(=O)c(OC)cc1[C@@H](N(C)C(C)=O)CC2` here?
The Potency was “inactive”.

Which Toxicity [1] does the source give for `COc1cc2c(c(O)c1OC)-c1ccc(OC)c(=O)cc1[C@@H](NC(C)=O)CC2` here?
Its Toxicity is 103.9 µM/kg.

And the Toxicity [6]?
Its Toxicity is >520 µM/kg.

What about the Potency [3] of the same compound?
Its Potency is 86 µM/kg.

Which Potency [4] does the source give for `COc1cc2c(c(O)c1OC)-c1ccc(SC)c(=O)cc1[C@@H](NC(C)=O)CC2` here?
The Potency was “inactive”.
